Laboratory results: BindingDB's records for doi:10.1021/jm950716i (Cortech, 1996)

Biological target: T1, B2 bradykinin receptor (Rattus norvegicus, UniProt P25023)
T1 sequence (P25023 whole entry): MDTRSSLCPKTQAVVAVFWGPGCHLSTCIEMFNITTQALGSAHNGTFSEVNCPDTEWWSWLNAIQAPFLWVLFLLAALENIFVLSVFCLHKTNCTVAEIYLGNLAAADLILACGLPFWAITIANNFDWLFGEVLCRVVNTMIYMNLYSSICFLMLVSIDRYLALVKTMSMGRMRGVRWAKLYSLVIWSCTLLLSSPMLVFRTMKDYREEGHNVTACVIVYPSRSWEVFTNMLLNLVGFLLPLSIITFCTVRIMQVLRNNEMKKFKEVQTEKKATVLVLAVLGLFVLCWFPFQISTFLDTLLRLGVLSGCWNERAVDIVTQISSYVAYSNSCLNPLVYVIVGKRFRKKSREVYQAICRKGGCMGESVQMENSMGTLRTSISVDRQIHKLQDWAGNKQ
Assay: In vitro Bradykinin receptor B2 antagonist activity by using rat uterus functional assay
Method in brief: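 Uterine horns from female Sprague-Dawley rats primed with stilbesterol (100 μg/kg) 18 h earlier. Tissue held at 1 g tension in De Jalon's solution, 31 °C, aerated. […] Potency by Arunlakshana-Schild analysis.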

SMILES: N=C(N)NCCCCC(=O)N1CCC[C@@H]1C(=O)N1C[C@@H](O)C[C@@H]1C(=O)NCC(=O)N[C@@H](Cc1cccs1)C(=O)N[C@@H](CO)C(=O)N1Cc2ccccc2C[C@@H]1C(=O)N(CC(=O)N[C@@H](CCCNC(=N)N)C(=O)O)C1CCCCC1
- Kd: 22.4 nM
